Structures can show the parent of a compound that is named as a salt.
How the values were obtained:
[1] = target: T1, 5-HT2C receptor (Homo sapiens, UniProt P28335); settings: Table 2; cited from earlier work
T1 sequence (P28335 33-458): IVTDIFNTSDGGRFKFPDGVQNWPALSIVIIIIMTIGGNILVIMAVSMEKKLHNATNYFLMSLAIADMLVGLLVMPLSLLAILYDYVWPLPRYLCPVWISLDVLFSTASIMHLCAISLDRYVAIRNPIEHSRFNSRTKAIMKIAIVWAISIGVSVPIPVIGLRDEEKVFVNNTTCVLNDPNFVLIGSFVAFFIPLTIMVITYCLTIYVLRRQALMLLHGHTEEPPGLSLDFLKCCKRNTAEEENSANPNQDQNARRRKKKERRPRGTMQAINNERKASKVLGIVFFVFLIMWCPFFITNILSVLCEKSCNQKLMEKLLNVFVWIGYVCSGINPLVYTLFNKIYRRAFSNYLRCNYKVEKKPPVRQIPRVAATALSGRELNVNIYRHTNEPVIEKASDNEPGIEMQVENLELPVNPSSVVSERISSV

[2] = tested on: Wistar rats; assay: 30 days toxicity, rats; assay type: in vivo; settings: 0.5, 5 and 25 mg/kg PO daily
In short: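 Wistar rats were randomised to vehicle, 0.5, 5 or 25 mg/kg, with 10 males and 10 females per group. Read-outs were body weight, plasma biochemistry markers, and macro- and microscopic observations.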

[3] = Caco-2 permeability; settings: human
[4] = Stability in human blood plasma; assay type: in vitro ADME; settings: 30-min incubation, room temperature
[5] = tested on: sodium channel (Site 2); assay: Target panel binding, sodium channel
[6] = tested on: outbreed male and female rats; assay: Reproductive toxicology in rats; assay type: in vivo
In short: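 Outbred male and female rats weighing 220–250 g received test compound in 0.9% physiological solution intragastrically at 1.0 or 25.0 mg/kg. Assessments covered embryotoxicity, offspring development, mating and fertilization capability, and reproductive function.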

[7] = tested on: male adult SHK mice; assay: 14 days toxicity, mice; assay type: in vivo; settings: 5 mg/kg PO daily
In short: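 Mice randomly assigned to a vehicle group or a 5 mg/kg group.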

[8] = Metabolism in human liver S9 fraction; assay type: in vitro ADME; settings: for half-life at 1 µM / half-life at 2 µM: human, liver S9 fraction
[9] = tested on: rhesus macaques (Macaca Mulatta); assay: 30 days toxicity, monkeys; assay type: in vivo; settings: 5 mg/kg PO daily
[10] = target: hERG channel (Homo sapiens, UniProt Q12809); assay: Target panel binding, hERG channel
Sequence of hERG channel (Q12809 whole entry): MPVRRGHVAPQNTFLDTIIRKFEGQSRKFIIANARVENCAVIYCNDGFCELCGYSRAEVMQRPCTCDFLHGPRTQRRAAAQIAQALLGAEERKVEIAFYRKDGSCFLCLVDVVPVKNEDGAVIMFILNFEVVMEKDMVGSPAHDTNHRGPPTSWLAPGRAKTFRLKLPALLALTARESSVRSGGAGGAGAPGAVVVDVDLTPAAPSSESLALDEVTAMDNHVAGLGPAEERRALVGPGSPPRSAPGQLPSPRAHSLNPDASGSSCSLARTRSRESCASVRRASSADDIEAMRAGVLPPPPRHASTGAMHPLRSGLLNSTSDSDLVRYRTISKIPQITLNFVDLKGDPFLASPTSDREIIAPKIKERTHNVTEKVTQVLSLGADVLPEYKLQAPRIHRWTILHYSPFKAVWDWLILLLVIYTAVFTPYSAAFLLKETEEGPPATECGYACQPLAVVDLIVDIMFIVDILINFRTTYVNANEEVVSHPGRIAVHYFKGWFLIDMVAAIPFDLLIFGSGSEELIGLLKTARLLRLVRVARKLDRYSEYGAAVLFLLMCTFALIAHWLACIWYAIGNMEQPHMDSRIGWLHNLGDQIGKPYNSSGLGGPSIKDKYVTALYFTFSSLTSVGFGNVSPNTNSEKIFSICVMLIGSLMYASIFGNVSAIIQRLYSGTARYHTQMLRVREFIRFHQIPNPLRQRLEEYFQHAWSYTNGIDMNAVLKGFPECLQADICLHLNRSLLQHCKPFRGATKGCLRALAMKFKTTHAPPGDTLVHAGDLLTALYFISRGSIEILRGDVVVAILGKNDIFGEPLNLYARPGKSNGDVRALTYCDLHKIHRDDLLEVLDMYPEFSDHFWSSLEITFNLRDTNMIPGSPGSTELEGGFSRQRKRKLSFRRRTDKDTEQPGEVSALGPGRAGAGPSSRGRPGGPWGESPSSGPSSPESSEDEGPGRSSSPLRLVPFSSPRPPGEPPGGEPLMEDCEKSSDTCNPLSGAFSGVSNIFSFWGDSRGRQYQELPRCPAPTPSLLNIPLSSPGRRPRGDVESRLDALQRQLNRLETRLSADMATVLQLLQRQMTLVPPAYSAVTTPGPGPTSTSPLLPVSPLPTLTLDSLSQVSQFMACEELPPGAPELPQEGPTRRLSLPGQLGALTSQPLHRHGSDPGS

[11] = Metabolism in human microsomes; assay type: in vitro ADME; settings: for Remaining quantity: HLM
[12] = target: P-glycoprotein (Homo sapiens, UniProt P08183); assay: Pgp-Glo ATPase assay; assay type: biochemical
Sequence of P-glycoprotein (P08183 whole entry): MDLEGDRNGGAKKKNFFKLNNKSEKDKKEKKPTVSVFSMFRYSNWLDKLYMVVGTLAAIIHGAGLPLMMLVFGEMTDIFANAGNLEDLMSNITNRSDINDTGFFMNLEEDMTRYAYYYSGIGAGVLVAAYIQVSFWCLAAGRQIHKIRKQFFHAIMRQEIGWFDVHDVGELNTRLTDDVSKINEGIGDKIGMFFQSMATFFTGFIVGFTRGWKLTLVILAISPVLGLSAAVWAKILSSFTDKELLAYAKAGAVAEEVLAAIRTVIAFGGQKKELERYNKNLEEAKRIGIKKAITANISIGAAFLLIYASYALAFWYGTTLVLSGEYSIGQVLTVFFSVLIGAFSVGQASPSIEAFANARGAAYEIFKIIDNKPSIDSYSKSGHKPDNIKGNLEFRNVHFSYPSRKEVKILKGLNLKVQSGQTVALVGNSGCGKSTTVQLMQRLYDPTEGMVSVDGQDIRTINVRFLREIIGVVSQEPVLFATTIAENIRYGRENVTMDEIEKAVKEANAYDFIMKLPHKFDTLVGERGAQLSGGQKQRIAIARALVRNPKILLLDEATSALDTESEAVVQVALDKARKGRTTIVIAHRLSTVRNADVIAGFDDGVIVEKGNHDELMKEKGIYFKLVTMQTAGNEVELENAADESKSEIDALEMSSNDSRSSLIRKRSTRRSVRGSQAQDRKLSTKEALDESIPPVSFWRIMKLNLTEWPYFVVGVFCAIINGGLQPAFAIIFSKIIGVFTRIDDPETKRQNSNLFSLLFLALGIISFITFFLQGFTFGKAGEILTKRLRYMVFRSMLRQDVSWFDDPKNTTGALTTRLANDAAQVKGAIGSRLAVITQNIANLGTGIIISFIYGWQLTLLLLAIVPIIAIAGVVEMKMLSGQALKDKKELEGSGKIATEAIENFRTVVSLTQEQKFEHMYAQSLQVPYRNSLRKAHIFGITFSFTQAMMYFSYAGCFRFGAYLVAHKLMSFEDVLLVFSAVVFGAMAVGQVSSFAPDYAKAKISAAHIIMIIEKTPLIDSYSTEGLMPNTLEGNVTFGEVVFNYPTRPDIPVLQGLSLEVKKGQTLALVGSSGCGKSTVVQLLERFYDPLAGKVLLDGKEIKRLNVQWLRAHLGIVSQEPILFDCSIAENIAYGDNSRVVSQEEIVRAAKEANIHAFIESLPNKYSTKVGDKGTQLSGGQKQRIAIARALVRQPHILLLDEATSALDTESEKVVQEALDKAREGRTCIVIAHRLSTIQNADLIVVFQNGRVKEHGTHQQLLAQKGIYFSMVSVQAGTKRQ
In short: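 P-glycoprotein ATPase activity was measured with the Pgp-Glo assay system per the manufacturer's protocol. Orthovanadate-sensitive activity was determined in the presence of test compound.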

[13] = tested on: male BALB/c mice; assay: Elevated Platform test; assay type: in vivo; settings: IP; Lorazepam 0.05 mg/kg, AVN-101 0.2 mg/kg; initial 2 min
[14] = tested on: BALB/c mice; assay: Porsolt forced swim test; assay type: in vivo; settings: AVN-101 0.05 mg/kg IP once daily for 4 days
[15] = target: calcium channels of N type (Homo sapiens, UniProt Q00975); assay: Target panel binding, calcium channel N type
[16] = target: CYP2D6 (Homo sapiens, UniProt P10635); assay: Metabolism by recombinant CYP2D6; assay type: in vitro ADME
Sequence of CYP2D6 (P10635 whole entry): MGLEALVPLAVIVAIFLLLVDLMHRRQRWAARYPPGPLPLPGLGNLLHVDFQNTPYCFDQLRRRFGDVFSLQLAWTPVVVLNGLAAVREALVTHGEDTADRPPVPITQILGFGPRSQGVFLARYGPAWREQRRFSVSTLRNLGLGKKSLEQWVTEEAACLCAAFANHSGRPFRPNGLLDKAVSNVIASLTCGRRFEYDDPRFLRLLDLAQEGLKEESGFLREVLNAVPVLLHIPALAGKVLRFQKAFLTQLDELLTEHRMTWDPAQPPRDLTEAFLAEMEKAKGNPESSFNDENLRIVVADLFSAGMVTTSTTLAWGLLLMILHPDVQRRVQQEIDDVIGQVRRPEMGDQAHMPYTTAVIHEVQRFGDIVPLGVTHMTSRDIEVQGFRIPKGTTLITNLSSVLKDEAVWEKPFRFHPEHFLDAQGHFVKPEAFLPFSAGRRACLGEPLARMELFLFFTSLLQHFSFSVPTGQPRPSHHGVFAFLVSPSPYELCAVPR

[17] = Biodistribution of [3H]AVN-101 in rat organs; assay type: in vivo, Wistar rats; settings: for concentration in Blood / concentration in Brain / concentration in Heart / concentration in Kidneys / concentration in Liver / concentration in Lungs / concentration in Spleen: [3H] label; for accumulation in brain higher than in blood: 4 h
[18] = tested on: male SHK mice; assay: Apomorphine-induced disruption of pre-pulse inhibition; assay type: in vivo; settings: IP
In short: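 Male SHK mice received apomorphine as the pro-psychotic agent to disrupt pre-pulse inhibition. Groups: untreated control, apomorphine alone, haloperidol 1 mg/kg as positive control, and test compound at several doses. Groups were compared with the apomorphine-only group by Student test.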

[19] = Metabolism in rat liver S9 fraction; assay type: in vitro ADME; settings: for half-life at 1 µM / half-life at 2 µM: rat, liver S9 fraction
[20] = tested on: healthy volunteers; assay: Phase I tolerability, healthy volunteers; assay type: in vivo, human
In short: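 Healthy volunteers received single oral doses. Venous blood was drawn through an IV catheter before dosing and at several time points after. Urine was collected before dosing and at 4 h and 24 h after. Systolic and diastolic pressure and heart rate were monitored.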

[21] = target: CYP2C9 (Homo sapiens, UniProt P11712); assay: Metabolism by recombinant CYP2C9; assay type: in vitro ADME
Sequence of CYP2C9 (P11712 whole entry): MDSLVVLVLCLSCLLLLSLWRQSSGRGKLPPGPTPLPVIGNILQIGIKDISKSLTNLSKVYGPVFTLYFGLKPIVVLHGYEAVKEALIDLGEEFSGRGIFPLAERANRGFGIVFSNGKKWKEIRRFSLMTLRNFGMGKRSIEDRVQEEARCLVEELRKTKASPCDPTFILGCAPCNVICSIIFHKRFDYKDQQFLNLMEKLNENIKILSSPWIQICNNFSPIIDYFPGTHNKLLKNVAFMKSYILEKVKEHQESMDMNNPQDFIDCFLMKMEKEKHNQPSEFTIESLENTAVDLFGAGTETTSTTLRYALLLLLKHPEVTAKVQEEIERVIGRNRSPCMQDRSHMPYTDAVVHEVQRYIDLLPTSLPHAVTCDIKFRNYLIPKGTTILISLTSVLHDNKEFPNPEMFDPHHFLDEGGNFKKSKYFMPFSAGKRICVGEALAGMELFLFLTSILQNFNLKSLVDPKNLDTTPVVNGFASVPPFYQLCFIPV

Cc1ccc2c(c1)c1c(n2CCc2ccccc2)CCN(C)C1 [AVN-101, 2,8-dimethyl-5-penethyl-2,3,4,5-tetra-hydro-1h-pyrido[[4,3-B]]indole hydrochloride]
Ki [1]: 0.00117 µM | signs of toxicity [2]: No signs of toxicity | Papp [3]: 19 ± 1.8 ×10⁻⁶ cm/s | Papp B→A [3]: 21 ± 2.1 ×10⁻⁶ cm/s | residual amount of original compound [4]: 68% | binding [5]: does not bind | reproductive function, male rats ([6]; 1.0 and 25.0 mg/kg intragastrically daily for 48 days): no reproductive function alteration | effect in female rats dosed prior to pairing ([6]; daily for 15 days prior to pairing): reduction in the body mass increase of the pregnant rats and their posterity | embryotoxic / teratogenic effect ([6]; doses up to 25.0 mg/kg, male or female): neither embryotoxic nor teratogenic effect | signs of toxicity [7]: No signs of toxicity | half-life at 1 µM ([8]; T1/2, +NADPH+UDPGA): 26.2 min | half-life at 2 µM ([8]; T1/2, +NADPH+UDPGA): 58.9 min | half-life at 1 µM ([8]; T1/2, +NADPH): 24.8 min | half-life at 2 µM ([8]; T1/2, +NADPH): 87.1 min | metabolism with UDPGA only ([8]; phase 2 co-factor UDPGA only): no metabolism | signs of toxicity [9]: did not show any signs of toxicity | binding [10]: does not bind | k el ([11]; 1μM): 0.335 | original AVN-101 consumed ([11]; 2μM, 30-min incubation): 57% | Remaining quantity ([11]; AVN-101 1 μM, 7.9 min): 3.0% | Remaining quantity ([11]; AVN-101 1 μM, 30 min): 2% | Remaining quantity ([11]; AVN-101 2 μM, 7.9 min): 40.0% | Remaining quantity ([11]; AVN-101 2 μM, 30 min): 43% | half-life at 1 µM ([11]; human, liver microsomes): 2.07 min | microsomal CLint at 1 µM ([11]; human, liver microsomes): 335 µL/min/mg | EC50 [12]: ~50 µM | effect on Pgp ATP-ase activity ([12]; orthovanadate-sensitive ATPase): strong activation | duration of freezing behavior [13]: significantly reduced duration of the freezing behavior | decrease in immobility time [14]: comparable to that observed with either Fluoxetine or Desipramine | binding [15]: does not bind | remaining at 0.5 h, 2 µM [16]: 0% | concentration in Blood ([17]; 4 h after IV 5 mg/kg): 360 ± 10 ng/mL | concentration in Brain ([17]; 4 h after IV 5 mg/kg): 9440 ± 360 ng/mL | concentration in Heart ([17]; 4 h after IV 5 mg/kg): 9240 ± 230 ng/mL | concentration in Kidneys ([17]; 4 h after IV 5 mg/kg): 6500 ± 200 ng/mL | concentration in Liver ([17]; 4 h after IV 5 mg/kg): 5300 ± 160 ng/mL | concentration in Lungs ([17]; 4 h after IV 5 mg/kg): 8960 ± 110 ng/mL | concentration in Spleen ([17]; 4 h after IV 5 mg/kg): 5940 ± 150 ng/mL | concentration in Blood ([17]; 4 h after PO 10 mg/kg): 460 ± 10 ng/mL | concentration in Brain ([17]; 4 h after PO 10 mg/kg): 6240 ± 240 ng/mL | concentration in Heart ([17]; 4 h after PO 10 mg/kg): 3280 ± 150 ng/mL | concentration in Kidneys ([17]; 4 h after PO 10 mg/kg): 4700 ± 220 ng/mL | concentration in Liver ([17]; 4 h after PO 10 mg/kg): 3780 ± 130 ng/mL | concentration in Lungs ([17]; 4 h after PO 10 mg/kg): 3200 ± 230 ng/mL | concentration in Spleen ([17]; 4 h after PO 10 mg/kg): 3740 ± 150 ng/mL | accumulation in brain higher than in blood ([17]; IV): 26 fold | accumulation in brain higher than in blood ([17]; PO): 13 fold | IV/PO, normalized, Kidneys ([17]; normalized by dose): 2.77 | IV/PO, normalized, Spleen ([17]; normalized by dose): 3.18 | Organ bioavailability, Blood ([17]; rat, in vivo): 63.9% | Organ bioavailability, Brain ([17]; rat, in vivo): 33.0% | Organ bioavailability, Heart ([17]; rat, in vivo): 17.7% | Organ bioavailability, Kidneys ([17]; rat, in vivo): 36.2% | Organ bioavailability, Liver ([17]; rat, in vivo): 35.6% | Organ bioavailability, Lungs ([17]; rat, in vivo): 17.9% | Organ bioavailability, Spleen ([17]; rat, in vivo): 31.5% | optimal dose in restoration of PPI [18]: 0.1 to 0.5 mg/kg | effect on apomorphine-induced disruption of PPI ([18]; apomorphine 20 mg/kg, Haloperidol 1 mg/kg): effective in reversing | metabolism with UDPGA only ([19]; phase 2 co-factor UDPGA only): no metabolism | half-life at 1 µM ([19]; T1/2, +NADPH+UDPGA): 0.96 min | half-life at 2 µM ([19]; T1/2, +NADPH+UDPGA): 2.34 min | half-life at 1 µM ([19]; T1/2, +NADPH): 1.22 min | half-life at 2 µM ([19]; T1/2, +NADPH): 2.36 min | sleepiness ([20]; 20 mg, 8 volunteers per group): 3 volunteers | adverse effects ([20]; 20 mg, first half of the day): some adverse effects were detected in five volunteers | blood pressure, one person ([20]; 20 mg, 141/88 before to 157/87 (2 h–4 h) and 155/77 (6 h–7.5 h)): transient increase in systolic pressure | QT interval in ECG ([20]; 2, 4, 10, 20 mg single PO dose): No QT interval prolongation | biochemical and clinical parameters of blood and urine ([20]; all dose groups): in a normal range | tolerability ([20]; orally, doses of up to 20 mg daily): well tolerated | remaining at 0.5 h, 2 µM [21]: 110%

From PMC4969713 (Journal of Alzheimer's Disease, 2016)
